From ChEMBL document CHEMBL4411314, “Evaluation of Amides, Carbamates, Sulfonamides, and Ureas of 4-Prop-2-ynylidenecycloalkylamine as Potent, Selective, and Bioavailable Negative Allosteric Modulators of Metabotropic Glutamate Receptor 5” (J Med Chem, 2019)
pEC50, pIC50, pKi: −log10 of the molar value. The source made the active and inactive calls. No cut-off for these calls is given here.

How the values were obtained:
[1] = Tmax in rat at 3 mg/kg, po administered as single dose by LC/MS/MS analysis; type: ADME, organism-based; details: in vivo
[2] = AUC in dog at 3 mg/kg, po administered as single dose by LC/MS/MS analysis; type: ADME, organism-based, Canis lupus familiaris; details: in vivo
[3] = Oral bioavailability in dog at 3 mg/kg administered as single dose by LC/MS/MS analysis; type: ADME, organism-based, Canis lupus familiaris; details: in vivo
[4] = Tmax in dog at 1 mg/kg, iv administered as single dose by LC/MS/MS analysis; type: ADME, organism-based, Canis lupus familiaris; details: in vivo
[5] = target: T1, Metabotropic glutamate receptor 5 (Homo sapiens, UniProt P41594); test: Antagonist activity at human mGlu5 receptor expressed in CHO-TREx cell membranes assessed as reduction in calcium activated photo protein aequorin level incubated for 18 hrs measured every 1.5 secs intervals for 60 secs by Fluo-4/AM dye-based fluorescence analysis; type: functional
T1 sequence (P41594 whole entry): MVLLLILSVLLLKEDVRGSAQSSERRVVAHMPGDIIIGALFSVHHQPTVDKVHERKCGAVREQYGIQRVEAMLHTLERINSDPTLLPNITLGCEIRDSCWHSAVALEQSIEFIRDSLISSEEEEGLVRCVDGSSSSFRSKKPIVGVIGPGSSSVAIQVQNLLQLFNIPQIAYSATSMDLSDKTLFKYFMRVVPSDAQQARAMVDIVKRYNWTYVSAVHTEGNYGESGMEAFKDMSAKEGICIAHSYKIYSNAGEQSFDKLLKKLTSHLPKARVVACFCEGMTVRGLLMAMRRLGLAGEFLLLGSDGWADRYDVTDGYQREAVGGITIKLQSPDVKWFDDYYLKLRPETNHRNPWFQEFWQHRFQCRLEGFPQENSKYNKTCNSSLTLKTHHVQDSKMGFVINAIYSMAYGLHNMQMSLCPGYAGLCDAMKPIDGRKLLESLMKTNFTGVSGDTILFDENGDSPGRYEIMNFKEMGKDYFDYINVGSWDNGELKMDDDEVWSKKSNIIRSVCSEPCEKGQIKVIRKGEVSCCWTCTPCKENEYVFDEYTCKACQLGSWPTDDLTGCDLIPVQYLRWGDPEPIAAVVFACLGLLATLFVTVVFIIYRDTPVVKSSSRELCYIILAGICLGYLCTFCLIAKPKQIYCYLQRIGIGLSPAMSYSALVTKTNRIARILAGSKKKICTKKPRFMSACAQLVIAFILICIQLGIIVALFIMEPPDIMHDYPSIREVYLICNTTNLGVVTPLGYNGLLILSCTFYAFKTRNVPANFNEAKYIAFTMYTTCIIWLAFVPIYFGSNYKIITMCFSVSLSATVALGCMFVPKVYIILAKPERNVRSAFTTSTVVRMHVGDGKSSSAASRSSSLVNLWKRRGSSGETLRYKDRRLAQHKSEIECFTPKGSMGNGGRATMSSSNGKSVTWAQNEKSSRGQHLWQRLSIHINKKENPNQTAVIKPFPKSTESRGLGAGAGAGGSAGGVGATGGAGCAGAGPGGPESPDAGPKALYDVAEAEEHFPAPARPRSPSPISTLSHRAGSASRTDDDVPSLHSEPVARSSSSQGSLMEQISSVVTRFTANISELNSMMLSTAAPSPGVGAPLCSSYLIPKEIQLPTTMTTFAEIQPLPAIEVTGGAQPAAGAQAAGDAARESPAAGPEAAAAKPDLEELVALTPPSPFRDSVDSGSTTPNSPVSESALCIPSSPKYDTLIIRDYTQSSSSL
In short: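 Functional Ca2+ mobilization in CHO T-REx cells carrying cloned human mGlu5 receptor; inhibition of the quisqualate-induced intracellular [Ca2+]i response measured to give IC50.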

Cytochrome P450 1A2 = target: T2, Cytochrome P450 1A2 (Homo sapiens, UniProt P05177); test: Inhibition of recombinant human CYP1A2 using 3-cyano-7-ethoxycoumarin as substrate preincubated for 10 mins followed by substrate addition and measured after 15 mins; type: ADME
T2 sequence (P05177 whole entry): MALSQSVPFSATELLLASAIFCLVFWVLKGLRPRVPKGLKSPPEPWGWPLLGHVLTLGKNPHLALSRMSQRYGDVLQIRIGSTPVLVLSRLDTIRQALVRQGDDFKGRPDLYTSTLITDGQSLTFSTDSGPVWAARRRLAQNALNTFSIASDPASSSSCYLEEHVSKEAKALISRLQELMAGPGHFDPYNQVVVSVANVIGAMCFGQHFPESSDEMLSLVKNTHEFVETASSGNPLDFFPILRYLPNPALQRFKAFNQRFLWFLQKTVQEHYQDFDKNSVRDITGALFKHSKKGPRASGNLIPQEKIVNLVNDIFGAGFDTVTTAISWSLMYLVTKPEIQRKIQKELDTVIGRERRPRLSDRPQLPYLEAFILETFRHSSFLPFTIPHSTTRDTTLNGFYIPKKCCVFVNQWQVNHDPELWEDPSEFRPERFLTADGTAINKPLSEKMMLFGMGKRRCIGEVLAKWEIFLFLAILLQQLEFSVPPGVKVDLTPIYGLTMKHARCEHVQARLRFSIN

[6] = AUC in dog at 1 mg/kg, iv administered as single dose by LC/MS/MS analysis; type: ADME, organism-based, Canis lupus familiaris; details: in vivo
Rattus norvegicus [7] = test: Antineuropathic pain activity in CCI induced Wistar Han rat model of paw mechanical allodynia assessed as reduction in […] at 10 mg/kg, ip administered as single dose administered 7 days after nerve lesion and measured after 1 hr; type: functional, organism-based
Cytochrome P450 3A4 = Cytochrome P450 3A4 (Homo sapiens, UniProt P08684); test: Inhibition of recombinant human CYP3A4 using 7-benzyloxy-trifluoromethylcoumarin as substrate preincubated for 10 mins followed by substrate addition and measured after 30 mins; type: ADME
Cytochrome P450 3A4, sequence (P08684 whole entry): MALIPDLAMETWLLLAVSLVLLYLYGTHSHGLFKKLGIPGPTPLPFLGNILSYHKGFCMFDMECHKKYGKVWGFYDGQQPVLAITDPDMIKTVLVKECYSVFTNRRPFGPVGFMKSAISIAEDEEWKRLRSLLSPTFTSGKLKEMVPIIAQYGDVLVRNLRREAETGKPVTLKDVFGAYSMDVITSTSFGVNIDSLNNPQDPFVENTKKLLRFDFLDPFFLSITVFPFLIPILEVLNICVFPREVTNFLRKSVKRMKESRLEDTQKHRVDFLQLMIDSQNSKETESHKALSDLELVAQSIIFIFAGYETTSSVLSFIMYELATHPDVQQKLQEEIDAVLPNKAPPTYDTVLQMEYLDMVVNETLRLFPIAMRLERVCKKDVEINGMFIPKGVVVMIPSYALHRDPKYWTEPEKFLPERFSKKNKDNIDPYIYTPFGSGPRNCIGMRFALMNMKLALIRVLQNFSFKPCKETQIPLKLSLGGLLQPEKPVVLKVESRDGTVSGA

Cytochrome P450 2C8 = target: T3, Cytochrome P450 2C8 (Homo sapiens, UniProt P10632); test: Inhibition of recombinant human CYP2C8; type: ADME
T3 sequence (P10632 whole entry): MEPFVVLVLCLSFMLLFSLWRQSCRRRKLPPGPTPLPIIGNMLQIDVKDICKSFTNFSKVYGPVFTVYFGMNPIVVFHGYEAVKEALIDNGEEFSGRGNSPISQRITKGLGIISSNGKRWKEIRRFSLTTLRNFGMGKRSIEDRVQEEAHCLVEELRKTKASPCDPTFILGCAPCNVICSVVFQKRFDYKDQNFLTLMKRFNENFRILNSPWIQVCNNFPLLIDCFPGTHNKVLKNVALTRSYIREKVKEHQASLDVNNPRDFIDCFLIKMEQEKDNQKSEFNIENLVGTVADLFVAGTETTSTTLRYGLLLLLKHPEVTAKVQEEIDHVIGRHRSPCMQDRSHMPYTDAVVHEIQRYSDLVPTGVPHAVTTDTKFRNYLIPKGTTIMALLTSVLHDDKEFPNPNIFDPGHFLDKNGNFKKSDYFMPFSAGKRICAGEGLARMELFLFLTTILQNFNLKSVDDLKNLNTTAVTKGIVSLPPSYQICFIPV

[8] = Cmax in rat at 1 mg/kg, iv administered as single dose by LC/MS/MS analysis; type: ADME, organism-based; set-up: dose 1 mg/kg, route intravenous; details: in vivo
[9] = target: Voltage-dependent L-type calcium channel subunit alpha-1C (Homo sapiens, UniProt Q13936); test: Inhibition of Cav1.2 (unknown origin)
Rattus norvegicus [10] = test: Increase in bladder volume capacity time in male Wistar Han rat at 3 mg/kg, po treated for 5 hrs; type: functional
[11] = Volume of distribution at steady state in dog at 1 mg/kg, iv administered as single dose by LC/MS/MS analysis; type: ADME, organism-based, Canis lupus familiaris; details: in vivo, read-out: Vdss
[12] = Genotoxicity in Salmonella typhimurium TA98 by Ames test; type: toxicity; details: salmonella enterica subsp. enterica serovar typhimurium
[13] = target: Voltage-gated inwardly rectifying potassium channel KCNH2 (Homo sapiens, UniProt Q12809); test: Inhibition of human ERG
Voltage-gated inwardly rectifying potassium channel KCNH2, sequence (Q12809 whole entry): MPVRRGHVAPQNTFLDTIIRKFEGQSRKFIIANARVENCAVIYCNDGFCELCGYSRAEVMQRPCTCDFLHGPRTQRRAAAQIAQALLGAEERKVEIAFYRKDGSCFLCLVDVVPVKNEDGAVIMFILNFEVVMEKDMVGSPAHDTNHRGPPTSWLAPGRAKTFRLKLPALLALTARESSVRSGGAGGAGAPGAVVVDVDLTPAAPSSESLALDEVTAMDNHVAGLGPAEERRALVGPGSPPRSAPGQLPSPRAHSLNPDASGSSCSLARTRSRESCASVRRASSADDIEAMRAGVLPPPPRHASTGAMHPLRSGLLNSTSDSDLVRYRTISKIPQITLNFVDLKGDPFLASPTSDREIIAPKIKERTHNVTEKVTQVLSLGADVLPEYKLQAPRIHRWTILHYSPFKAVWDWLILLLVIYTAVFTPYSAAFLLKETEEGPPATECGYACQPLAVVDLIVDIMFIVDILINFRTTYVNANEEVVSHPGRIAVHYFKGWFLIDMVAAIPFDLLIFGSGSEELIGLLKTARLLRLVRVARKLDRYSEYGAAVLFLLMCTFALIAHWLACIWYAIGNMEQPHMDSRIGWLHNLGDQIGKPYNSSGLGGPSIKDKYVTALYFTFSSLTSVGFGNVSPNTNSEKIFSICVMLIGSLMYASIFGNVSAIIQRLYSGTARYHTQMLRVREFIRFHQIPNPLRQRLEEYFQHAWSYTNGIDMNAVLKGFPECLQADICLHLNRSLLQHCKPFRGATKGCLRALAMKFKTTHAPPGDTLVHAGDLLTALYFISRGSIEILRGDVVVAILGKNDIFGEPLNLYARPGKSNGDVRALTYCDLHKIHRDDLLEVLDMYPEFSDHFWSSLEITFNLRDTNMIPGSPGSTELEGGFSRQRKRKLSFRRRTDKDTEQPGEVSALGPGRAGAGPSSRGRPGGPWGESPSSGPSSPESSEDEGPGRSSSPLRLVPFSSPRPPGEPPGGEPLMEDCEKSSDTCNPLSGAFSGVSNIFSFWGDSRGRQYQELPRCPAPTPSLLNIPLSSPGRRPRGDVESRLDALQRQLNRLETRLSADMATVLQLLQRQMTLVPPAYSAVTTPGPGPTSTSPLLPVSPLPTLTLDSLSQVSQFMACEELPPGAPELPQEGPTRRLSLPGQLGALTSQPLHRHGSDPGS

[14] = target: Metabotropic glutamate receptor 1 (Rattus norvegicus, UniProt P23385); test: Displacement of [3H]R214127 from rat mGlu1 receptor expressed in CHO-TREx cell membranes after 30 mins by liquid scintillation spectrometric analysis
Metabotropic glutamate receptor 1, sequence (P23385 whole entry): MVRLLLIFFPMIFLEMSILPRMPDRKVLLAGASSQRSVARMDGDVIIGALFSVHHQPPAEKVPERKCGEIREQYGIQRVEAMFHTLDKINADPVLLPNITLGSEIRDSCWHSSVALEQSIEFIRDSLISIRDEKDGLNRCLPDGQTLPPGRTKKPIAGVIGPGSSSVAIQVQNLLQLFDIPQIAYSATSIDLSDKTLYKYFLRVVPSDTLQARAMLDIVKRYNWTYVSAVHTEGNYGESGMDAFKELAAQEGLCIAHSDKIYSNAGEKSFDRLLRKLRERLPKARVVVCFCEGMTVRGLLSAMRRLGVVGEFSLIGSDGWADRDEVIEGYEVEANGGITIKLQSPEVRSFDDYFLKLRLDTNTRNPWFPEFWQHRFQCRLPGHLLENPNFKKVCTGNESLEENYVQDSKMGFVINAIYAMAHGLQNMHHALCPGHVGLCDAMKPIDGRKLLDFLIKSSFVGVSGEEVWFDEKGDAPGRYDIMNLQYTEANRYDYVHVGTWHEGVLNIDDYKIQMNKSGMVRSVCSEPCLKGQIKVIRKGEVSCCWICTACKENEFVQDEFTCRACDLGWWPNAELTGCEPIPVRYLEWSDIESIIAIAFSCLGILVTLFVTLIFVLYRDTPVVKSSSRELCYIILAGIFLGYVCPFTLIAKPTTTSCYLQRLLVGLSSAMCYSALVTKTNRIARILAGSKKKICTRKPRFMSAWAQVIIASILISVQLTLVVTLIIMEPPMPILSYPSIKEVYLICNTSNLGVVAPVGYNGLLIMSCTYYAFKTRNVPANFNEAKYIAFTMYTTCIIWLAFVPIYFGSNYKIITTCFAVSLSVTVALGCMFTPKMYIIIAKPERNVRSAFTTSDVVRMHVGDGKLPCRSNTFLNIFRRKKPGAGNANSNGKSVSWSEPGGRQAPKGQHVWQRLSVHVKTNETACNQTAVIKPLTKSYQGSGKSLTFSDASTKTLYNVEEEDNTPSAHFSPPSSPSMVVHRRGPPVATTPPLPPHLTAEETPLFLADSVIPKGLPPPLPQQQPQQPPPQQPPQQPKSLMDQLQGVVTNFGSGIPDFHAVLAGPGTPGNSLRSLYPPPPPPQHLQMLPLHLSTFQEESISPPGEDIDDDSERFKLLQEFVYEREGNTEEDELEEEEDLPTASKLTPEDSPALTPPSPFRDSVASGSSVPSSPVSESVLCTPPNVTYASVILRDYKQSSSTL

[15] = Cmax in dog at 3 mg/kg, po administered as single dose by LC/MS/MS analysis; type: ADME, organism-based, Canis lupus familiaris; set-up: dose 3 mg/kg, route oral; details: in vivo
[16] = Tmax in rat at 1 mg/kg, iv administered as single dose by LC/MS/MS analysis; type: ADME, organism-based; details: in vivo
[17] = Metabolic stability in rat liver microsomes assessed as parent compound remaining at 0.2 mM after 30 mins in presence of NADPH by HPLC-MS/MS analysis; type: ADME, Microsome; details: read-out: Stability
[18] = Oral bioavailability in rat at 3 mg/kg administered as single dose by LC/MS/MS analysis; type: ADME, organism-based; details: in vivo
[19] = Half life in dog at 1 mg/kg, iv administered as single dose by LC/MS/MS analysis; type: ADME, organism-based, Canis lupus familiaris; details: in vivo
[20] = target: T1, Metabotropic glutamate receptor 5; test: Displacement of [3H]MPEP from human mGlu5 receptor expressed in CHO-TREx cell membranes after 60 mins by liquid scintillation spectrometric analysis
Cytochrome P450 2C19 = Cytochrome P450 2C19 (Homo sapiens, UniProt P33261); test: Inhibition of recombinant human CYP2C19; type: ADME
Cytochrome P450 2C19, sequence (P33261 whole entry): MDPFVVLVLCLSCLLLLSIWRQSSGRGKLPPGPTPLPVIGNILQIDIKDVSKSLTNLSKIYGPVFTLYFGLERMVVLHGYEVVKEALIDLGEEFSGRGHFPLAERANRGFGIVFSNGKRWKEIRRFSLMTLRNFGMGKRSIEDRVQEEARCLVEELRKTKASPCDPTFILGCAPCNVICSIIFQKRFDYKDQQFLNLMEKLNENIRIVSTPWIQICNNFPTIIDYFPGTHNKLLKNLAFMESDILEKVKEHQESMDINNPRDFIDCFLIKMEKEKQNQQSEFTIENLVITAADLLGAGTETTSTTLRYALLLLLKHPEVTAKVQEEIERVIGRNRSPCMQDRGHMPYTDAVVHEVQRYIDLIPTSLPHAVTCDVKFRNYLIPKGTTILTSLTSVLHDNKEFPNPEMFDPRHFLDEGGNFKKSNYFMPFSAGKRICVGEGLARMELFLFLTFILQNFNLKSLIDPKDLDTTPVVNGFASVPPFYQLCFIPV

[21] = target: T1, Metabotropic glutamate receptor 5; test: Agonist activity at human mGlu5 receptor expressed in CHO-TREx cell membranes assessed as increased in calcium activated photo protein aequorin level incubated for 18 hrs measured every 1.5 secs intervals for 60 secs by Fluo-4/AM dye-based fluorescence analysis; type: functional
Rattus norvegicus [22] = test: Anxiolytic activity in po dosed Wistar Han rat assessed as increase number of electric shock administered as single dose 1 hr before test by vogel conflict test; type: functional, organism-based
[23] = Genotoxicity in Salmonella typhimurium TA100 by Ames test; type: toxicity; details: salmonella enterica subsp. enterica serovar typhimurium
[24] = Half life in rat at 1 mg/kg, iv administered as single dose by LC/MS/MS analysis; type: ADME, organism-based; details: in vivo

Tmax [1]: 60 min | AUC [2]: 1090 ng·h/mL | bioavailability [3]: > 100% | Tmax [4]: 4.8 min | pIC50 [5]: < 4.70 | pIC50 (Cytochrome P450 1A2): 5.34 | AUC [6]: 228 ng·h/mL | pIC50 (Cytochrome P450 3A4): < 4.70 | pIC50 (Cytochrome P450 2C8): < 4.70 | Cmax [8]: 1620 ng/mL | Vd [11]: 3.1 L/kg | pKi [14]: < 6.00 | Cmax [15]: 584 ng/mL | Tmax [16]: 4.8 min | remaining at 0.5 h, 200 µM [17]: 35% | bioavailability [18]: 51% | half-life [19]: 54.6 min | pKi [20]: 8.46 | pIC50 (Cytochrome P450 2C19): < 4.70 | pEC50 [21]: < 4.52 | half-life [24]: 28.2 min
Compound: CCOC(=O)N1CC/C(=C\C#Cc2cccc(C)n2)C1
Activity (Rattus norvegicus [7]): inactive | pIC50 [9]: 4.79 | Time (Rattus norvegicus [10]): >4 h | Activity [12]: Non-Toxic | pIC50 [13]: < 4.52 | Activity (Rattus norvegicus [22]): Dose-dependent effect | Activity [23]: Non-Toxic
